Laboratory results reported in ChEMBL document CHEMBL1821591, “Cytotoxic bipyridines from the marine-derived actinomycete Actinoalloteichus cyanogriseus WH1-2216-6” (J Nat Prod, 2011).
pIC50: −log10 of the molar value. Values after ≈ are worked out from the molar mass of the structure shown.

Tests used:
Pseudomonas aeruginosa = assay: Antimicrobial activity against Pseudomonas aeruginosa after 24 hrs by agar dilution method; type: functional
Candida albicans = assay: Antimicrobial activity against Candida albicans after 24 hrs by agar dilution method; type: functional
Klebsiella aerogenes = assay: Antimicrobial activity against Aerobacter aerogenes after 24 hrs by agar dilution method; type: functional
Escherichia coli = assay: Antimicrobial activity against Escherichia coli after 24 hrs by agar dilution method; type: functional
KB = assay: Cytotoxicity against human KB cells after 72 hrs by MTT assay; type: functional, cell-based
Summary of the method: (§1)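 MTT read-out on HL-60, K562 and KB; activity expressed as IC50 in μM.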

A549 = assay: Cytotoxicity against human A549 cells after 24 hrs by SRB assay; type: functional, cell-based; details: A549, 24 h
K562 = assay: Cytotoxicity against human K562 cells after 72 hrs by MTT assay; type: functional, cell-based; details: K562, 72 h; summary of the method: as §1
HL-60 = assay: Cytotoxicity against human HL60 cells after 72 hrs by MTT assay; type: functional, cell-based; details: HL-60, 72 h; summary of the method: as §1

Compound	MIC (Pseudomonas aeruginosa) [µM]	MIC (Candida albicans) [µM]	MIC (Klebsiella aerogenes) [µM]	MIC (Escherichia coli) [µM]	pIC50 (KB)	pIC50 (A549)	pIC50 (K562)	pIC50 (HL-60)
O=C(O)c1cn(C2CC2)c2cc(N3CCNCC3)c(F)cc2c1=O [CIPROFLOXACIN LACTATE]	3.8	1.2	0.94					
CC(=O)N1CCN(c2ccc(OCC3COC(Cn4ccnc4)(c4ccc(Cl)cc4Cl)O3)cc2)CC1 (centres undefined) [KETOCONAZOLE]	3.8 (≈ 2.02 µg/mL)	1.2 (≈ 0.638 µg/mL)	0.94 (≈ 0.5 µg/mL)	1.9 (≈ 1.01 µg/mL)				
COc1cc(/C=N/O)nc(-c2ccccn2)c1 [CAERULOMYCIN A]	21.8 (≈ 5 µg/mL)	21.8 (≈ 5 µg/mL)		10.9 (≈ 2.5 µg/mL)	< 4.30	6.59	< 4.30	6.15
